Legend:
Ad4 = Ad4 yield reduction assay; assay type: cell-based, human adenovirus type-4; settings: A549 cells, 10 μM olomoucine II, 100 μM cidofovir or both
Procedure, shortened: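 Confluent A549 monolayers were infected with 2,000 PFU/well Ad4 (multistep growth curve, MOI 0.01) for 1 h at 37°C with rocking. They were rinsed, then kept in medium with 10 μM test compound, 100 μM cidofovir, or both. Cells and media were harvested separately at 6–96 h, and released and total virus were titrated on A549 cells. The 0 h point is the inoculum.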

CDK9 = settings: cited from earlier work
[1] = WST-1 cytotoxicity assay, A549 cells; assay type: cell-based; settings: human, A549 cells (human lung carcinoma epithelial cells)
Procedure, shortened: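 A549 cells were grown in DMEM with 10% heat-inactivated FBS and antibiotics, then exposed to test compound. Viability was measured with a WST-1 kit, following the kit protocol, as absorbance at 450 nm.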

[2] = system: human fetal foreskin fibroblast cells; test: Apoptosis as caspase-3/7 activity; assay type: cell-based; settings: 15–50 μM olomoucine II; 24, 48, 72 h
Procedure, shortened: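 Confluent HFFF cells (DMEM, 10% heat-inactivated FBS) were exposed for 24, 48 or 72 h to test compound dilutions, to mock treatment, or to serum deprivation. Caspase-3/7 activity was read by Caspase-Glo 3/7 luminescence, following the kit protocol. Values are blank-subtracted relative luminescence units ± SD.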

[3] = WST-1 cytotoxicity assay, HFFF cells; assay type: cell-based, human; settings: human, HFFF cells (human fetal foreskin fibroblasts), confluent
HFFF cells = test: WST-1 cytotoxicity assay, HFFF cells; assay type: cell-based, human; settings: 2.4–5.3 μM olomoucine II, WST-1, fibroblasts

Row | Compound | Reduction of total virus yield (Ad4; 24 h post-infection) | Reduction of total virus yield (Ad4; 48 h post-infection) [log] | Reduction of total virus yield (Ad4; 96 h post-infection) | Higher inhibitory activity for CDK9 compared with roscovitine (CDK9) [fold] | CC50 at 48 h [1] [µM] | CC50 at 96 h [1] [µM] | CC50 at 120 h [1] [µM] | Caspase-3/7 activity [2] | CC50 at 24 h [3] [µM] | CC50 at 48 h [3] [µM] | CC50 at 72 h [3] [µM] | CC50 at 96 h [3] [µM] | CC50 at 168 h [3] [µM] | Cytotoxicity at antiviral IC50 levels (HFFF cells)
1 | Nc1ccn(C[C@@H](CO)OCP(=O)(O)O)c(=O)n1 [Cidofovir, (S)-1-[3-hydroxy-2-(phosphonylmethoxy)propyl]-cytosine, reference compound] | 2 log (log10 PFU) | 2 | 3 log | – | – | – | – | – | – | – | – | – | – | –
2 | CC[C@H](CO)Nc1nc(NCc2ccccc2O)c2ncn(C(C)C)c2n1 [Olomoucine II, 6-(2-hydroxybenzylamino)-2-{[(1R)-(hydroxymethyl)propyl]amino}-9-isopropylpurine] | 5 log (log10 PFU) | 1 | no overall effect on virus yield | 10 | > 100 | > 100 | > 100 | caspase activation | > 100 | 73 ± 4 | 16 ± 2 | 17 ± 2 | 16 ± 3 | no significant cytotoxicity was detected
3 | CC[C@H](CO)Nc1nc(NCc2ccccc2)c2ncn(C(C)C)c2n1 [Roscovitine, 2-(R)-(1-ethyl-2-hydroxyethylamino)-6-benzylamino-9-isopropylpurine, reference compound] | – | – | – | – | > 100 | > 100 | > 100 | – | > 100 | 84 ± 5 | 21 ± 2 | – | 30 ± 4 | –

Reference: article PMC2948526 (Antiviral chemistry & chemotherapy, 2010)
